Assay results: ChEMBL document CHEMBL1123158, “Synthesis and quantitative structure-activity relationships of antiallergic 2-hydroxy-N-1H-tetrazol-5-ylbenzamides and N-(2-hydroxyphenyl)-1H-tetrazole-5-carboxamides” (J Med Chem, 1986)

Assays:
[1] = organism: Rattus norvegicus; experiment: Biological activity; format: functional
[2] = system: Rattus norvegicus; experiment: Antiallergic activity in the rat PCA test following iv administration relative to M&B 22,948, the dose of which was 0.1 mg/kg for 100% inhibition; format: functional
[3] = system: Rattus norvegicus; experiment: Inhibitory dose in the rat PCA test following iv administration; format: functional; conditions: read-out: ID50 (the source's name)
[4] = system: Rattus norvegicus; experiment: Inhibitory dose in the rat PCA test following oral administration; format: functional; conditions: read-out: ID50 (the source's name)
[5] = The function log (MrI) where M, is the molecular weight of the test compound and I is its activity relative to the reference compound 1, expresses the biological activity in molar terms; format: functional
Method in brief: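 Relative activity I from iv rat PCA 100%-inhibition comparison with M&B 22,948, converted to molar terms as log(Mr·I) using the compound's molecular weight.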

[6] = Association constant at 25 degree C in aqueous media; format: ADME
Method in brief: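 Spectroscopic method in aqueous buffer at 25 °C. Values are thermodynamic pKa's corrected for the ionic strength of the buffer solutions.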

Row | Structure (SMILES) | Log [MrI] [1] | Relative activity [2] | further results
1 | CC(=O)c1cc(NC(=O)c2nn[nH]n2)c(O)c(C(C)=O)c1 | 2.16 | 0.5 | –
2 | CC(=O)c1cc([N+](=O)[O-])cc(NC(=O)c2nn[nH]n2)c1O | 3.164 | 5 | –
3 | O=C(Nc1nn[nH]n1)c1ccccc1O | 1.312 | 0.1 | –
4 | CCc1cc(C(=O)Nc2nn[nH]n2)c(O)c(/C(C)=N/OC)c1 | 3.025 | 3.5 | –
5 | CCC(=O)c1cc(CC)cc(NC(=O)c2nn[nH]n2)c1O | 3.16 | 5 | –
6 | CCC(=O)c1cc(CC)cc(C(=O)Nc2nn[nH]n2)c1O | 2.34 | 0.75 | –
7 | O=C(Nc1ccccc1O)c1nn[nH]n1 | 2.31 | 1 | –
8 | COc1cc(NC(=O)c2nn[nH]n2)c(O)c(C(C)=O)c1 | 3.443 | 10 | –
9 | CCc1cc(C(C)=O)c(O)c(C(=O)Nc2nn[nH]n2)c1 | 2.439 | 1 | –
10 | COc1cc(OC)c(O)c(C(=O)Nc2nn[nH]n2)c1 | 2.122 | 0.5 | –
11 | CC(=O)Nc1ccc(O)c(C(=O)Nc2nn[nH]n2)c1 | 0.418 | 0.01 | –
12 | CCC(=O)c1cc(C)cc(NC(=O)c2nn[nH]n2)c1O | 3.139 | 5 | –
13 | CC(=O)c1cc(CC(C)C)cc(C(=O)Nc2nn[nH]n2)c1O | 1.783 | 0.2 | –
14 | Cc1cc(NC(=O)c2nn[nH]n2)c(O)c(-c2nn[nH]n2)c1 | 2.455 | 1 | –
15 | CCCc1cc(C(C)=O)c(O)c(C(=O)Nc2nn[nH]n2)c1 | 2.762 | 2 | –
16 | CC(=O)c1cc(F)cc(NC(=O)c2nnn[nH]2)c1O [EFLUMAST] | 3.724 | 20 | ED50 [3]: 0.004 mg/kg; ED50 [4]: 0.16 mg/kg
17 | CC(=O)c1cc(C(C)(C)C)cc(NC(=O)c2nn[nH]n2)c1O | 2.17 | 0.5 | –
18 | CCc1cc(NC(=O)c2nn[nH]n2)c(O)c(C(C)=O)c1 | 3.74 | 20 | –
19 | CC(C)(C)c1ccc(O)c(C(=O)Nc2nn[nH]n2)c1 | 0.417 | 0.01 | –
20 | COc1cc(C#N)cc(C(=O)Nc2nn[nH]n2)c1O | 2.716 | 2 | –
21 | CC(=O)c1cc(Br)cc(C(=O)Nc2nn[nH]n2)c1O | 1.212 | 0.05 | –
22 | O=C(Nc1nn[nH]n1)c1cc(-c2ccccc2)ccc1O | 0.449 | 0.01 | –
23 | COc1cc([N+](=O)[O-])cc(C(=O)Nc2nn[nH]n2)c1O | 2.447 | 1 | –
24 | O=C(Nc1nn[nH]n1)c1cc(C(F)(F)F)ccc1O | 0.737 | 0.02 | –
25 | COc1cccc(C(=O)Nc2nn[nH]n2)c1O | 2.371 | 1 | –
26 | COc1cc(NC(C)=O)cc(C(=O)Nc2nn[nH]n2)c1O | 0.766 | 0.02 | –
27 | CC(=O)c1cc(Br)cc(NC(=O)c2nn[nH]n2)c1O | 2.814 | 2 | –

Row | Structure (SMILES) | Log [MrI] [1] | Relative activity [2] | further results
28 | CC(=O)c1cccc(NC(=O)c2nn[nH]n2)c1O | 3.694 | 20 | –
29 | Cc1cc(NC(=O)c2nn[nH]n2)c(O)c(C(=O)C2CC2)c1 | 3.157 | 5 | –
30 | CC(=O)c1cc(Cl)cc(C(=O)Nc2nn[nH]n2)c1O | 1.149 | 0.05 | –
31 | CC(=O)c1cc(Cl)cc(NC(=O)c2nn[nH]n2)c1O | 3.295 | 7 | –
32 | O=C(Nc1nn[nH]n1)c1cc(F)ccc1O | 1.348 | 0.1 | –
33 | CN(C)S(=O)(=O)c1ccc(O)c(C(=O)Nc2nn[nH]n2)c1 | 1.193 | 0.05 | –
34 | CC(=O)c1cc(C#N)cc(NC(=O)c2nn[nH]n2)c1O | 3.435 | 10 | –
35 | COC(=O)c1cc(C)cc(NC(=O)c2nn[nH]n2)c1O | – | 2 | Log MrI [5]: 2.74
36 | Cc1cc(NC(=O)c2nn[nH]n2)c(O)c(C(=O)C(F)(F)F)c1 | 1.8 | 0.2 | –
37 | CSc1ccc(O)c(C(=O)Nc2nn[nH]n2)c1 | 1.701 | 0.2 | –
38 | Cc1ccc(O)c(C(=O)Nc2nn[nH]n2)c1 | 1.34 | 0.1 | –
39 | CC(=O)c1cc(S(N)(=O)=O)cc(C(=O)Nc2nn[nH]n2)c1O | 1.814 | 0.2 | –
40 | CC(=O)c1cc(C)cc(NC(=O)c2nn[nH]n2)c1O | 3.417 | 10 | –
41 | CC(=O)c1cccc(C(=O)Nc2nn[nH]n2)c1O | 2.393 | 1 | –
42 | CCC(=O)c1cc(C#N)cc(NC(=O)c2nn[nH]n2)c1O | 3.156 | 5 | –
43 | Cc1cc(NC(=O)c2nn[nH]n2)c(O)c(C(=O)Cc2ccccc2)c1 | 3.528 | 0.1 | –
44 | CC(=O)Nc1cc(C(C)=O)c(O)c(C(=O)Nc2nn[nH]n2)c1 | 1.784 | 0.2 | –
45 | COc1cccc(NC(=O)c2nn[nH]n2)c1O | 3.07 | 5 | –
46 | CC(=O)Nc1cc(NC(=O)c2nn[nH]n2)c(O)c(C(C)=O)c1 | – | 0.5 | Log MrI [5]: 2.19
47 | O=C(Nc1nn[nH]n1)c1cc(Br)ccc1O | 0.756 | 0.02 | –
48 | CCOC(=O)c1cc(C)cc(NC(=O)c2nn[nH]n2)c1O | – | 10 | Log MrI [5]: 3.46
49 | COc1cc(C)cc(NC(=O)c2nn[nH]n2)c1O | 2.794 | 2.5 | –
50 | CC(=O)c1ccc(O)c(C(=O)Nc2nn[nH]n2)c1 | 0.694 | 0.02 | –
51 | CC(=O)c1cc(C(C)(C)C)cc(C(=O)Nc2nn[nH]n2)c1O | 2.084 | 0.4 | –
52 | CC(=O)c1cc([N+](=O)[O-])cc(C(=O)Nc2nn[nH]n2)c1O | 2.465 | 1 | –
53 | CC(=O)c1cc(F)cc(C(=O)Nc2nnn[nH]2)c1O | 2.123 | 0.5 | pKa ([6]; aqueous media, read-out: pKa): 4.2; pKa ([6]; buffer): 7.1
54 | COc1ccc(O)c(C(=O)Nc2nn[nH]n2)c1 | 1.672 | 0.2 | –

Row | Structure (SMILES) | Log [MrI] [1] | Relative activity [2] | further results
55 | O=C(Nc1nn[nH]n1)c1cc([N+](=O)[O-])ccc1O | – | 0.5 | Log MrI [5]: 2.1
56 | CC(=O)c1cc(S(C)(=O)=O)cc(NC(=O)c2nn[nH]n2)c1O | 2.813 | 2 | –
57 | CCCc1cc(NC(=O)c2nn[nH]n2)c(O)c(C(C)=O)c1 | 3.461 | 10 | –
58 | Cc1cc(NC(=O)c2nn[nH]n2)c(O)c(C(=O)O)c1 | – | 0.2 | Log MrI [5]: 1.72
59 | COc1cc(Br)cc(NC(=O)c2nn[nH]n2)c1O | 2.798 | 2 | –
60 | COc1cc(C(C)=O)c(O)c(C(=O)Nc2nn[nH]n2)c1 | 2.743 | 2 | –
61 | CO/N=C(\C)c1cc(C)cc(NC(=O)c2nn[nH]n2)c1O | 3.463 | 10 | –
62 | CCc1cc(NC(=O)c2nn[nH]n2)c(O)c(OC)c1 | 3.42 | 10 | –
63 | COc1cc(Br)cc(C(=O)Nc2nn[nH]n2)c1O | 1.798 | 0.2 | –
64 | COc1cc(C)cc(C(=O)Nc2nn[nH]n2)c1O | 2.095 | 0.5 | –
65 | CN(C)S(=O)(=O)c1ccc(O)c(NC(=O)c2nn[nH]n2)c1 | 1.892 | 0.25 | –
66 | Cc1cc(NC(=O)c2nn[nH]n2)c(O)c(C(=O)C(C)C)c1 | 3.16 | 5 | –
67 | C/C(=N\O)c1cc(C)cc(NC(=O)c2nn[nH]n2)c1O | 3.985 | 35 | –
68 | CCc1cc(OC)c(O)c(C(=O)Nc2nn[nH]n2)c1 | 2.42 | 1 | –
69 | Cc1cc(NC(=O)c2nn[nH]n2)c(O)c(C(N)=O)c1 | 3.118 | 5 | –
70 | O=C(Nc1nn[nH]n1)c1cc(Cl)ccc1O | 1.38 | 0.1 | –
71 | O=C(Nc1nn[nH]n1)c1cc(O)ccc1O | – | 0.1 | Log MrI [5]: 1.34
72 | CCC(=O)c1cc(C)cc(C(=O)Nc2nn[nH]n2)c1O | 2.741 | 2 | –
73 | CCCC(=O)c1cc(C)cc(NC(=O)c2nn[nH]n2)c1O | 3.063 | 4 | –
74 | CC(=O)c1cc(C)cc(C(=O)Nc2nn[nH]n2)c1O | 2.417 | 1 | –
75 | Cc1cc(NC(=O)c2nn[nH]n2)c(O)c(C(=O)N(C)C)c1 | 2.463 | 1 | –
76 | COc1cc(C(C)(C)C)cc(C(=O)Nc2nn[nH]n2)c1O | 1.464 | 0.1 | –
77 | CCc1cc(C(=O)Nc2nn[nH]n2)c(O)c(/C(C)=N/O)c1 | 3.462 | 10 | –
78 | CS(=O)(=O)c1ccc(O)c(C(=O)Nc2nn[nH]n2)c1 | 1.053 | 0.04 | –
79 | N#Cc1ccc(O)c(C(=O)Nc2nn[nH]n2)c1 | 2.061 | 0.5 | –
